The nature of experiment [1]: Cytotoxicity against human NCI60 cells. Type of experiment: functional. Particulars: for CC50: read-out: LC50 (the source's name). An outline of the steps:
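Screened in the NCI 60 human tumour cell-line panel. Values are GI50 (50% growth inhibition), TGI (total growth inhibition) and LC50 (50% lethality) concentrations, each reported as the mean across the 60-cell-line panel.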

Experiment [2] relates to DNA. In words: Binding affinity to calf thymus DNA at 5 uM after 18 hrs by UV-visible spectrophotometric analysis. Format: nucleic-acid assay. The note with it: Bos taurus. The procedure, abridged: (§1)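 Calf thymus DNA at 50 μM bp with ligand fixed at 5 μM. Buffer was 10 mM sodium phosphate, 1 mM EDTA, pH 7.00, with ≤0.3% DMSO. Incubated at 37 °C, then melted at 1 °C/min from 50–99 °C while monitoring absorbance at 260 nm. Buffer baseline subtracted and DMSO-corrected. ΔTm = Tm(DNA+ligand) − Tm(DNA), run in triplicate.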

A short description of experiment [3]: Cytotoxicity against human NCI60 cells assessed as concentration required for total growth inhibition. Type of experiment: functional. An outline of the steps: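 NCI 60 human tumor cell line screen. TGI is the concentration causing total growth inhibition, given as the mean across the 60-cell-line panel.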
Experiment [4] has as its system DNA. In words: Binding affinity to calf thymus DNA at 5 uM after 4 hrs by UV-visible spectrophotometric analysis. Format: nucleic-acid assay. Particulars: Bos taurus. An outline of the steps: as §1
The species named for experiment [5] is Homo sapiens. Put plainly: Binding affinity to 170 bp human DNA topoisomerase 2-alpha promoter ICB2 site at 1 uM after 17 hrs by DNase 1 footprinting assay. An outline of the steps:
(§2)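 170 bp Topo IIα promoter fragment (ICB1 and ICB2) PCR-amplified from human genomic DNA, IR700 end-labeled, used at 4 nM final. Incubated in the dark for 17 h at room temperature. DNase I digestion for 8 min, stopped with EDTA. Denaturing sequencing gel with IR dye detection and G+A markers.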

The species entered for experiment [6] is Homo sapiens. In words: Binding affinity to 170 bp human DNA topoisomerase 2-alpha promoter ICB1 site at 5 uM after 17 hrs by DNase 1 footprinting assay. An outline of the steps:
as §2

The subject of experiment [7] is NIH3T3. Put plainly: Binding affinity to topo 2-alpha ICB2 (5'-CTACGATTGGTTCTT-3') in mouse NIH/3T3 cells nuclear extract assessed as inhibition of NF-Y transcription factor binding at 5 uM preincubated for 1.5 hrs by electrophoretic mobility shift assay. Type of experiment: cell-free. The procedure, abridged: (§3)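 Nuclear extract from NIH3T3 cells grown in DMEM with 10% newborn calf serum. 5 μg extract held at 4 °C for 30 min in K-Hepes pH 7.9 buffer with poly(dI-dC). About 0.1 ng of 32P end-labeled double-stranded ICB1 or ICB2 oligonucleotide then added for 2 h at room temperature. Run on 4% native polyacrylamide gel at 4 °C with autoradiography. Cold and mutated oligonucleotides served as controls.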
A general note: Mobility shift assays separate free from complexed probe on a gel.

Experiment [8] relates to NIH/3T3. In words: Binding affinity to Topo 2-alpha ICB1 (5'-CAGGGATTGGCTGGT-3') in mouse NIH/3T3 cells nuclear extract assessed as inhibition of NF-Y transcription factor binding at 50 uM preincubated for 1.5 hrs by electrophoretic mobility shift assay. Format: cell-free. An outline of the steps: as §3
In experiment [9] the test system is NIH/3T3. Put plainly: Binding affinity to topo 2-alpha ICB1 (5'-CAGGGATTGGCTGGT-3') in mouse NIH/3T3 cells nuclear extract assessed as inhibition of NF-Y transcription factor binding at 5 uM preincubated for 1.5 hrs and by electrophoretic mobility shift assay. Type of experiment: cell-free. An outline of the steps: as §3
Experiment [10] is filed under the species Homo sapiens. Put plainly: Binding affinity to 170 bp human DNA topoisomerase 2-alpha promoter ICB1 site at 1 uM after 17 hrs by DNase 1 footprinting assay. The procedure, abridged: as §2

The results in this text go back to ChEMBL document CHEMBL2417466, “An extended pyrrolobenzodiazepine-polyamide conjugate with selectivity for a DNA sequence containing the ICB2 transcription factor binding site” (2013).

The source made the active and inactive calls. No cut-off for these calls is given here.

Take `COC(=O)c1cc(NC(=O)c2nc(NC(=O)c3cc(NC(=O)CCCOc4cc5c(cc4OC)C(=O)N4CCC[C@H]4C=N5)cn3C)cn2C)cn1C`: it took 3 nM to inhibit growth in [1] by half (GI50). Moreover, the CC50 in [1] turned out to be 6600 nM. In addition, the results for the ΔTm in [2] and in experiment [4] were 16.9 °C and 16 °C, respectively. In addition, the TGI (in general, the concentration giving total growth inhibition) in [3] is 20 nM.
`CCOC(=O)c1nc(NC(=O)c2cc(NC(=O)c3nc(NC(=O)CCCOc4cc5c(cc4OC)C(=O)N4CCC[C@H]4C=N5)cn3C)cn2C)cn1C`: in experiment [1], halving of growth (GI50) required 4.2 nM and the CC50 amounted to 12300 nM. For the same compound, the ΔTm (as a rule, the change in melting temperature against a reference sample) in experiment [2] was determined as 16.2 °C. Moreover, the TGI in [3] came to 141 nM. Also, the ΔTm in [4] stood at 15.7 °C.
Taken in the same sequence, the figures for `CCOC(=O)c1nc(NC(=O)c2cc(NC(=O)c3cc(NC(=O)CCCOc4cc5c(cc4OC)C(=O)N4CCC[C@H]4C=N5)cn3C)cn2C)cn1C` were 3.8 nM, 6800 nM, 18.7 °C, 37 nM and 17.6 °C.
Consider `COC(=O)c1cc(NC(=O)c2nc(NC(=O)c3nc(NC(=O)CCCOc4cc5c(cc4OC)C(=O)N4CCC[C@H]4C=N5)cn3C)cn2C)cn1C`, for which growth in [1] was halved (GI50) at 3.8 nM. Besides, the CC50 in experiment [1] was 6800 nM. Moreover, the ΔTm in [2] was 15.4 °C; in experiment [4], 15 °C. The TGI in experiment [3] was determined as 37 nM.
On to `CCOC(=O)c1csc(NC(=O)c2csc(NC(=O)c3cc(NC(=O)CCCOc4cc5c(cc4OC)C(=O)N4CCC[C@H]4C=N5)cn3C)n2)n1`, for which the ΔTm in experiment [2] worked out at 8.4 °C; in experiment [4], 8.1 °C.
Regarding `COC(=O)c1cc(NC(=O)c2cc(NC(=O)c3cc(NC(=O)CCCOc4cc5c(cc4OC)C(=O)N4CCC[C@H]4C=N5)cn3C)cn2C)cn1C`, in [1], the GI50 (usually the concentration giving 50% growth inhibition) worked out at 15 nM and the CC50 came out at 1100 nM. Moreover, in [2], the ΔTm was determined as 20.2 °C. In addition, in [3], the TGI was found to be 32 nM. Moreover, the ΔTm in experiment [4] stood at 18.7 °C.
As for `CCOC(=O)c1csc(NC(=O)c2cc(NC(=O)c3csc(NC(=O)CCCOc4cc5c(cc4OC)C(=O)N4CCC[C@H]4C=N5)n3)cn2C)n1`, the ΔTm was found to be 7.8 °C in [2] and 7.1 °C in experiment [4].
With `COC(=O)c1cc(NC(=O)c2cc(NC(=O)c3nc(NC(=O)CCCOc4cc5c(cc4OC)C(=O)N4CCC[C@H]4C=N5)cn3C)cn2C)cn1C`, the GI50 in experiment [1] amounted to 1.3 nM. Also, in experiment [1], the CC50 worked out at 2300 nM. Further, the outcome in experiment [5] and in experiment [6] was Active. Besides, the inhibition result in experiment [7] and in experiment [8] was “Active” in each case. Also, the ΔTm stood at 21.1 °C in experiment [2] and 19.8 °C in experiment [4]. In addition, the TGI in experiment [3] amounted to 24 nM.
For the compound `COC(=O)c1cc(NC(=O)c2csc(NC(=O)c3cc(NC(=O)CCCOc4cc5c(cc4OC)C(=O)N4CCC[C@H]4C=N5)cn3C)n2)cn1C`, in experiment [1], halving of growth (GI50) required 2.8 nM and the CC50 was determined as 9100 nM. Besides, the ΔTm in experiment [2] came to 20.7 °C. The TGI in experiment [3] was 50 nM. The ΔTm in experiment [4] was found to be 19.9 °C.
`CCOC(=O)c1csc(NC(=O)c2cc(NC(=O)c3cc(NC(=O)CCCOc4cc5c(cc4OC)C(=O)N4CCC[C@H]4C=N5)cn3C)cn2C)n1` yielded a GI50 in experiment [1] of 2.9 nM. For the same compound, in [1], the CC50 was 8900 nM. Moreover, the ΔTm in experiment [2] came out at 18.6 °C; in experiment [4], 17.7 °C. The TGI in [3] is 28 nM.
With `COC(=O)c1cc(NC(=O)c2cc(NC(=O)CCCOc3cc4c(cc3OC)C(=O)N3CCC[C@H]3C=N4)cn2C)cn1C`, the outcome in [5] and in experiment [10] was Active. Moreover, the inhibition entry in experiment [9] and in experiment [7] was “Active” each time.
Consider `CCOC(=O)c1nc(NC(=O)c2nc(NC(=O)c3cc(NC(=O)CCCOc4cc5c(cc4OC)C(=O)N4CCC[C@H]4C=N5)cn3C)cn2C)cn1C`, for which, in experiment [1], the GI50 stood at 13.5 nM and the CC50 was 9500 nM. Besides, the ΔTm in experiment [2] is 15.2 °C. In [3], the TGI came to 27 nM. In experiment [4], the ΔTm came to 14.8 °C.
For the compound `CCOC(=O)c1csc(NC(=O)c2csc(NC(=O)c3csc(NC(=O)CCCOc4cc5c(cc4OC)C(=O)N4CCC[C@H]4C=N5)n3)n2)n1`, in experiment [1], halving of growth (GI50) required 282 nM and the CC50 amounted to 15800 nM. Moreover, in [2], the ΔTm was found to be 10.9 °C. The TGI in experiment [3] was determined as 2040 nM. In [4], the ΔTm stood at 10.7 °C.
In the case of `COC(=O)c1cc(NC(=O)c2cc(NC(=O)c3csc(NC(=O)CCCOc4cc5c(cc4OC)C(=O)N4CCC[C@H]4C=N5)n3)cn2C)cn1C`, in experiment [1], it took 1.4 nM to inhibit growth by half (GI50) and the CC50 came out at 4400 nM. Besides, the ΔTm in experiment [2] came to 18.2 °C. Besides, in experiment [3], the TGI is 30 nM. The ΔTm in [4] is 17.4 °C.
`CCOC(=O)c1nc(NC(=O)c2nc(NC(=O)c3nc(NC(=O)CCCOc4cc5c(cc4OC)C(=O)N4CCC[C@H]4C=N5)cn3C)cn2C)cn1C` came in with a GI50 in [1] of 87.1 nM. Also, the CC50 in [1] was 15400 nM. Further, the ΔTm in [2] was determined as 12 °C; in experiment [4], 11.7 °C. Also, the TGI in experiment [3] amounted to 1290 nM.
